From PubChem BioAssay AID652046 (Broad Institute, 2013)
Records with an inconclusive call do not appear. The source made the active and inactive calls.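 How the source made its calls: active means fitted curve falls past -35% activity change at a concentration no higher than twice the top tested dose; inconclusive means no clear call, values can overlap the other calls; inactive means the rest, including activity in the opposite direction.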

Test system: IL-1beta-stimulated NF-kB eGFP reporter/dsRed, flow cytometry, 16 h
Experiment: inhibitors of IL-1beta-induced GFP signal – cell-based, eGFP reporter, dsRed control, flow cytometry, dry powder, selectivity assay for EBV LMP1 NF-kB inhibitor project, dose response (AID 652046)
Conditions: not given
Method in brief: (§1)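 Material – HEK293 NF-κB eGFP reporter cells with dsRed · Reagent – IL-1beta stimulation · Incubation – 16 h compound exposure, 37 °C · Signal – flow cytometry, scatter-gated live cells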

| SMILES | AC35 [µM] |
| --- | --- |
| CN(C)c1ccc2c(c1)[C@@H]1C[C@@H](CC(=O)NCc3ccccc3F)O[C@@H](CO)[C@@H]1O2 | 20.8 |
| CN(C)c1ccc2c(c1)[C@@H]1C[C@@H](CC(=O)NCc3cc(F)ccc3F)O[C@@H](CO)[C@@H]1O2 | 2.23 |
| CN(C)c1ccc2c(c1)[C@@H]1C[C@@H](CC(=O)N3CCOCC3)O[C@@H](CO)[C@@H]1O2 | 2.09 |
| O=C(Nc1ccc(C(F)(F)F)cc1)Nc1ccc2c(c1)[C@H]1C[C@@H](CC(=O)N3CCc4ccccc4C3)O[C@@H](CO)[C@H]1O2 | 12.7 |
| Nc1ccn([C@@H]2O[C@H](CO)[C@@H](O)C2O)c(=O)n1 (stereo partly drawn) | 19.1 |
| Cc1cc(C(=O)Nc2ccc3c(c2)C(=O)N(C)[C@@H]2CC[C@H](CC(=O)N[C@H](C)c4ccccc4)O[C@H]2CO3)no1 | 15.9 |
| COc1ccccc1[C@]1(C)ON(c2ccccc2C(F)(F)F)C1=O | 10.7 |
| O=C(C[C@@H]1C[C@H]2c3cc(NC(=O)NC4CCCC4)ccc3O[C@H]2[C@H](CO)O1)NCc1ccc(Oc2ccccc2)cc1 | 17.1 |
| O=C(C[C@@H]1C[C@H]2c3cc(NC(=O)Nc4ccccc4F)ccc3O[C@H]2[C@H](CO)O1)NCc1ccc(Oc2ccccc2)cc1 | 16.3 |
| CS(=O)(=O)Nc1ccc2c(c1)[C@@H]1C[C@@H](CC(=O)NCc3ccc(Oc4ccccc4)cc3)O[C@@H](CO)[C@@H]1O2 | 0.664 |
| CN1C(=O)c2cc(NC(=O)Nc3ccccc3F)ccc2OC[C@@H]2O[C@@H](CC(=O)NCc3ccc(-c4ccccc4)cc3)CC[C@H]21 | 0.14 |
| Cc1cc(C(=O)Nc2ccc3c(c2)C(=O)N(C)[C@@H]2CC[C@H](CC(=O)NC4CCCC4)O[C@H]2CO3)no1 | 9.72 |

Test system: not listed separately
Experiment: as above
Conditions: IL-1beta-stimulated NF-kB eGFP reporter/dsRed, flow cytometry, 16 h; at 18 µM (top of the series)
Method in brief: as §1

| SMILES | activity change, negative = inhibition |
| --- | --- |
| Cc1cc(C(=O)Nc2ccc3c(c2)C(=O)N(C)[C@@H]2CC[C@H](CC(=O)NCc4ccc(-c5ccccc5)cc4)O[C@H]2CO3)no1 | -15.2% (inactive) |

Same assay, conditions: IL-1beta-stimulated NF-kB eGFP reporter/dsRed, flow cytometry, 16 h; at 19.5 µM (top of the series)

| SMILES | activity change, negative = inhibition |
| --- | --- |
| COCCNC(=O)C[C@H]1CC[C@@H]2[C@H](COc3ccc(NC(=O)c4cc(C)on4)cc3C(=O)N2C)O1 | 1.68% (inactive) |
| CNC(=O)C[C@H]1CC[C@@H]2[C@H](COc3ccc(NC(=O)c4cc(C)on4)cc3C(=O)N2C)O1 | -2.16% (inactive) |
| CN(C)c1ccc2c(c1)[C@@H]1C[C@@H](CC(=O)NCCc3ccccc3)O[C@@H](CO)[C@@H]1O2 | -4.63% (inactive) |
| CCNC(=O)C[C@H]1CC[C@@H]2[C@H](COc3ccc(NC(=O)c4cc(C)on4)cc3C(=O)N2C)O1 | 0.718% (inactive) |
| CCCNC(=O)C[C@H]1CC[C@@H]2[C@H](COc3ccc(NC(=O)c4cc(C)on4)cc3C(=O)N2C)O1 | 2% (inactive) |
| CN1C(=O)c2cc(NS(C)(=O)=O)ccc2OC[C@@H]2O[C@@H](CC(=O)NCc3ccc(-c4ccccc4)cc3)CC[C@H]21 | 10.3% (inactive) |
| CN(C)c1ccc2c(c1)[C@@H]1C[C@@H](CC(=O)N3CCc4ccccc4C3)O[C@@H](CO)[C@@H]1O2 | 4.65% (inactive) |
| CN(C)c1ccc2c(c1)[C@@H]1C[C@@H](CC(=O)NCC3CC3)O[C@@H](CO)[C@@H]1O2 | -1.79% (inactive) |
| O=C(C[C@@H]1C[C@H]2c3cc(NS(=O)(=O)c4ccc(F)cc4)ccc3O[C@H]2[C@H](CO)O1)NCc1ccc(Oc2ccccc2)cc1 | 6.68% (inactive) |
| CN(C)c1ccc2c(c1)[C@@H]1C[C@@H](CC(=O)NCc3ccc4c(c3)OCO4)O[C@@H](CO)[C@@H]1O2 | -8.36% (inactive) |
| CN(C)c1ccc2c(c1)[C@@H]1C[C@@H](CC(=O)NCc3ccc(Oc4ccccc4)cc3)O[C@@H](CO)[C@@H]1O2 | 4.75% (inactive) |
| COc1ccccc1CNC(=O)C[C@@H]1C[C@H]2c3cc(N(C)C)ccc3O[C@H]2[C@H](CO)O1 | 2.93% (inactive) |
| COCCNC(=O)C[C@@H]1C[C@H]2c3cc(N(C)C)ccc3O[C@H]2[C@H](CO)O1 | -7.46% (inactive) |

Same assay, conditions: IL-1beta-stimulated NF-kB eGFP reporter/dsRed, flow cytometry, 16 h; at 21 µM (top of the series)

| SMILES | activity change, negative = inhibition |
| --- | --- |
| Cc1cc(C(=O)Nc2ccc3c(c2)C(=O)N(C)[C@@H]2CC[C@H](CC(=O)NCc4ccc(-c5ccccc5)cc4)O[C@@H]2CO3)no1 | 4.6% (inactive) |
| Cc1cc(C(=O)Nc2ccc3c(c2)C(=O)N(C)[C@@H]2CC[C@H](CC(=O)N[C@@H](C)c4ccccc4)O[C@H]2CO3)no1 | 5.36% (inactive) |
